Assay outcomes deposited in PubChem by several laboratories.
A selection: hits, their analogues and other compounds. The true share with any hit is near 3.1%.
MEKK3 PB1 HTS = modulators of MEKK3-MEK5 PB1 binding, primary screen, biochemical, wildtype MEKK3, multiplex bead flow cytometry, Alexa488-MEK5 | AID 1529, 2009 | bead-based flow cytometry, Alexa488-MEK5 binding to MEKK3; actives lie on both sides; 0 = blocked by unlabeled MEK5, 100 = vehicle | binding response (% of control), % at 10 µM | Mitogen-activated protein kinase kinase kinase 3 (Homo sapiens), Q99759 | 1.4% of 290,000 active;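 active = binding response more than 3 SD above or below the average of its plate-row segment, actives on both sides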;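 note: Alexa488 bead fluorescence after subtracting the streptavidin-only scavenger bead signal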
PREPL inhibitor = PREPL enzyme inhibitors, primary screen, biochemical, fluorescence polarization. 0.68% of 320,000 active. Prolyl endopeptidase-like (Homo sapiens), Q4J6C6. AID 2751, 2010. inhibition, % at 5.96 µM. recombinant PREPL, fluorescence polarization activity-based probe; in the data active = inhibition above about 43%;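 note: 0% = enzyme with DMSO and 100% = wells lacking enzyme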
MEKK2 WT-MEK5 = modulators of MEK5 binding to wildtype MEKK2, primary screen, biochemical, multiplex bead flow cytometry, Alexa488-MEK5 | binding response (% of control), % at 10 µM | Alexa488-MEK5 binding to MEKK2 WT; actives lie on both sides | AID 1531, 2009 | 1.1% of 290,000 active; in the data active = binding response below about 67% or above about 130%
MEKK2mut PB1 HTS = MEK5 binding signal on mutant MEKK2 PB1, primary screen, biochemical, multiplex bead flow cytometry, Alexa488-MEK5; Alexa488-MEK5 binding to MEKK2 mutant; percent response, % at 10 µM; 0.35% of 290,000 active; AID 1530, 2009; in the data active = percent response above about 24%, passing the limit was not always enough
UBC13 inh = UBC13 polyubiquitin chain formation inhibitors, primary screen, biochemical, TR-FRET, uHTS; inhibition, % at 20 µM; AID 485273, 2010; 0.47% of 330,000 active; Ubiquitin-conjugating enzyme E2 N (Homo sapiens), P61088; in the data active = inhibition above about 45%, passing the limit was not always enough
Target sequence (P61088 whole entry, looked up): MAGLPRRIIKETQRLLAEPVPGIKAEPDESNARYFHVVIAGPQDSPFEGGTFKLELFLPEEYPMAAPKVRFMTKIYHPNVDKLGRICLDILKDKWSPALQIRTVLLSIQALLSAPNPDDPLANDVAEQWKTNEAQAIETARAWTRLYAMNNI
Apaf1 inhib = inhibitors of human Apaf-1 apoptosome, primary screen, biochemical, DEVD-Rh110 fluorescence, uHTS | 0.71% of 330,000 active | reconstituted apoptosome caspase-3 activity | Apoptotic protease-activating factor 1 (Homo sapiens), O14727 | inhibition, % at 20 µM; active = inhibition of at least 40% at 20 µM;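 note: plate controls were DMSO wells for no effect and DEVD-CHO caspase inhibitor wells for full effect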
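Material: biochemical Apaf-1 apoptosome reconstitution. Medium: Hepes buffer, pH 7.5. Also added: cytochrome c activation, bis-DEVD rhodamine 110 substrate. Timing: 30 min compound preincubation, 50 min activation, room temperature. Measured by: rhodamine 110 fluorescence at Ex 480/Em 540 nm.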
MEKK2wt confirm = modulators of MEK5 binding to wildtype MEKK2, confirmation, biochemical, single concentration, multiplex bead flow cytometry. binding response (% of control), % at 10 µM. Alexa488-MEK5 binding to MEKK2 WT; actives lie on both sides. shares compounds with MEKK3 PB1 HTS. 2.4% of 5,900 active; in the data active = binding response below about 16% or above about 210%; inactive = in between
MEKK2mut confirm = mutant MEKK2 PB1-MEK5 binding signal retest – biochemical, single concentration, multiplex bead flow cytometry, confirmation | shares compounds with MEKK3 PB1 HTS | Alexa488-MEK5 binding to MEKK2 mutant | percent response, % at 10 µM | 2% of 5,900 active | AID 1893, 2009; in the data active = percent response mostly above about 71%, no sharp cut-off; inactive = mostly below about 38%;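 note: higher means compound restores mutant binding toward wildtype level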
MEKK3-MEK5 inh = MEKK3 wild-type PB1 binding to MEK5, inhibitors, confirmation, biochemical, bead multiplex flow cytometry, single concentration, wildtype; binding response (% of control), % at 10 µM; 1.8% of 5,900 active; shares compounds with MEKK3 PB1 HTS; Alexa488-MEK5 binding to MEKK3; active compounds read low;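 active = binding response below 72% of control, or above a set upper limit, though filed actives all read lower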;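 note: 100% = DMSO only wells and 0% = binding blocked by excess unlabeled MEK5; lower values mean stronger disruption of MEK5 binding to MEKK3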
* = called active by the depositor; ? = inconclusive; / = no result given; [ ] = another dose, or the depositor's remark.

SMILES	MEKK3 PB1 HTS	PREPL inhibitor	MEKK2 WT-MEK5	MEKK2mut PB1 HTS	UBC13 inh	Apaf1 inhib	MEKK2wt confirm	MEKK2mut confirm	MEKK3-MEK5 inh
O=C(NCc1ccccc1)C1CCC(CNc2c(N3CCCCC3)c(=O)c2=O)CC1 (centres undefined)	70*[inhibitor]	-3	77	-7	-14	0	102	2	103
COc1ccc(CCNS(=O)(=O)c2ccc(-n3cnnn3)cc2)cc1OC	103	-6	104	-1	6	-4	/	/	/
O=C(NCCCN1CCCC1)c1cc(Sc2ccc(F)cc2)nc2ccccc12	133*	-25	122	1	0	15	125	13	104
COC(=O)c1ccc(Nc2c([N+](=O)[O-])c(=O)oc3ccccc23)cc1	103	16	104	7	-7	4	/	/	/
CCN1/C(=C/c2ccc3cc(C)cc(C)c3[n+]2CC)Sc2cc(C)ccc21	34*[inhibitor]	/	25*	13	/	/	19	-37	54*
Cc1cccnc1NC(=O)C(C)N1C(=O)c2ccccc2C1=O (centres undefined)	131*	0	119	24	2	-14	99	1	100
Cc1ccc(S(=O)(=O)N(C)C)cc1NC(=S)NNC(=O)C1CC1	131*	4	105	0	-3	-1	99	-1	99
N#C/C(=C\c1ccc(F)cc1F)S(=O)(=O)c1ccccn1	?	-2	?	-32	-5	6	/	/	/
O=C(C1CCCCN1S(=O)(=O)c1ccccc1[N+](=O)[O-])N1CCCCC1 (centres undefined)	74*[inhibitor]	-6	90	-2	8	-7	99	-2	103
CCCCN(CC)C(=O)Cc1ccccc1OC	107	5	107	14	-3	3	/	/	/
N=c1c2c(ncn1Cc1ccco1)Oc1ccc3ccccc3c1C2c1ccccc1 (centres undefined)	102	11	114	3	-6	14	/	/	/
Brc1ccc(-c2nnc(-c3cccnc3)c3conc23)cc1	80*[inhibitor]	-1	78	-5	11	27	99	1	102
Cc1ccc(C(=O)N[C@H](C(=O)OCC(=O)NC2CCS(=O)(=O)C2)C(C)C)cc1 (some centres undefined)	132*	2	110	0	-7	-1	105	17	103
Cc1ccc(NC(=O)CSc2nnc(C3CC3)n2CC2CCCO2)cc1C (centres undefined)	102	1	103	-1	-2	12	/	/	/
O=C(/C=C/N1CCN(Cc2ccccc2)CC1)C(F)(F)F	62*[inhibitor]	3	69	-15	-10	-13	102	1	103
Cc1ccc(S(=O)(=O)NCCc2cccs2)cc1	128*	7	121	21	1	-10	108	1	106
Cc1ccc(OC(F)F)c(NC(=O)Nc2cccc(C(F)(F)F)c2)c1	108	12	203*	55*	-1	14	134	6	103
CCN(CC(=O)Nc1c(F)cccc1F)C(=O)c1nc2nccc(C)n2n1	/	-1	/	/	0	-8	/	/	/
Cn1c(SCC(=O)NCC2CCCO2)nnc1-c1ccc(Cl)cc1 (centres undefined)	/	10	/	/	10	-3	/	/	/
Cc1ccc(/C=C2\CCC3=C2OC(N)=C(C#N)C3c2ccc(C)cc2)cc1 (centres undefined)	118	6	101	108*	-41	16	92	-17	95
O=C(NNC(=S)Nc1cccc(C(F)(F)F)c1)c1ccc(Cl)cc1Cl	162*	15	116	3	-31	7	101	-2	102
CCOC(=O)CNC(=O)c1ccc(Br)s1	104	9	107	3	4	-19	/	/	/
Cc1cc(-c2ccccc2)nc(=O)[nH]1	130*	-8	117	3	-21	2	102	7	106
Cc1ccc(C)c(NC(=O)C(Sc2nc3ccc(C)cc3[nH]2)c2ccccc2)c1 (centres undefined)	106	-13	107	-1	1	7	/	/	/
Cc1cccc(OCCNC(=O)CCc2ccccc2)c1	/	-4	/	/	3	-13	/	/	/
SMILES	MEKK3 PB1 HTS	PREPL inhibitor	MEKK2 WT-MEK5	MEKK2mut PB1 HTS	UBC13 inh	Apaf1 inhib	MEKK2wt confirm	MEKK2mut confirm	MEKK3-MEK5 inh
Cc1nn(-c2ccc(F)cc2)c2sc(C(=O)O)cc12	2.0*[inhibitor]	5	-1.0*[inhibitor]	-29	-4	-18	93	-5	99
CN(Cc1ccccc1N1CCCC1)C(=O)c1cc2cc(Cl)ccc2o1	/	35	/	/	9	18	/	/	/
CCN(CC)C(=O)CSc1nnc(NC(=O)CCc2ccccc2)s1	156*	2	115	2	3	-1	143	17	106
COc1ccc(CCNC(=O)CC2SC(=NCCc3ccccc3)NC2=O)cc1OC (centres undefined)	97	-4	96	-2	-8	4	/	/	/
O=c1nc(-c2ccccc2)cc(C(F)(F)F)[nH]1	95	-6	96	-5	0	1	/	/	/
Clc1ccc(CN2CCC(Cc3ccccc3)CC2)cc1	103	-2	199*	59*	-2	0	117	9	107
